The list is not random: actives were taken first. Their share in the collection is about 5.8%.
IDH1 R132H inh = inhibitors of human IDH1 R132H | O75874 | IDH1 R132H reductase, diaphorase/resazurin fluorescence, 60 min | inhibition, % at 10 µM | 70,000 compounds, 0.18% hits | AID 624101; in the data active = inhibition above about 34%; inconclusive = no clear call, values can overlap the other calls; inactive = below about 11%
T cruzi growth-1 = T. cruzi proliferation inhibition; T. cruzi beta-gal in NIH3T3, GalScreen luminescence, 90 h; inhibition, % at 8.34 µM; 77,000 compounds, 5.9% hits; AID 624255;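 active = mean inhibition above about 93%, with at least 55% of replicates each passing it, limit read from the data, passing the limit was not always enough; inconclusive = only one of those two conditions holds; inactive = neither condition holds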
KDM4C inh = blocks human GASC-1 (KDM4C) demethylase activity; Q9H3R0; GST-KDM4C 2-372, H3K9me3 peptide, LANCE TR-FRET; inhibition, % at 12.5 µM; 96,000 compounds, 0.15% hits; AID 720574;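 active = mean replicate inhibition above about 25%, with at least 55% of replicates also reaching it, limit read from the data, passing the limit was not always enough; inconclusive = only one of those two conditions met; inactive = neither condition met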
Target sequence (Q9H3R0 2-372 limits assumed): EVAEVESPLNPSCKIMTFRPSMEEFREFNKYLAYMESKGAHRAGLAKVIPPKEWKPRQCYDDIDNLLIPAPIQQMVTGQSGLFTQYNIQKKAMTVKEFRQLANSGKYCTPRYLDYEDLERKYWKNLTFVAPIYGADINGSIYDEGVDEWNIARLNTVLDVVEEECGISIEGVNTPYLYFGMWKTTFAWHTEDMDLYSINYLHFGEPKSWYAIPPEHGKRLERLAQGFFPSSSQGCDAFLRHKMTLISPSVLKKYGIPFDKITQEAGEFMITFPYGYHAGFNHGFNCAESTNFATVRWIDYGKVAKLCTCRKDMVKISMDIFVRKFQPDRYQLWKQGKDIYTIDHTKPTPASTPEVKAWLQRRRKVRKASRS
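Test system: N-terminal GST-fused human GASC-1 (KDM4C) fragment, residues 2-372; quantity: GASC-1 enzyme at 10 nM final in reaction; dosing: single dose; schedule: 30 min demethylation and 1 h detection at room temperature; signal: LANCE TR-FRET, excitation 340 nm, emissions 618 and 671 nm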
Pf Dd2 growth = blocks growth of Plasmodium falciparum Dd2 parasites; P. falciparum Dd2 growth, SYBR Green, 72 h; stronger effect = lower value; activity change, % at 10 µM; 94,000 compounds, 2.3% hits; AID 1159554; in the data active = activity change below about -80%; inconclusive = no clear call, values can overlap the other calls
T cruzi growth-2 = blocks T. cruzi growth in NIH3T3 host cells; inhibition, % at 8.35 µM; 5,600 compounds, 72% hits; T. cruzi beta-gal in NIH3T3, GalScreen luminescence, 90 h; AID 651739; shares compounds with T cruzi growth-1;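 active = mean replicate inhibition above about 95% and at least 55% of replicates individually reaching it, limit read from the data; inconclusive = only one of the two criteria is met; inactive = neither criterion is met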
T cruzi growth-3 = inhibitors of T. cruzi proliferation | inhibition, % at 2.09 µM | 5,600 compounds, 21% hits | T. cruzi beta-gal in NIH3T3, GalScreen luminescence, 90 h | AID 651740 | shares compounds with T cruzi growth-1;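 active = mean inhibition above about 95%, with at least 55% of replicates also reaching it, limit read from the data; inconclusive = meets just one of the two conditions; inactive = meets neither condition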
3T3 cytotox = NIH/3T3 (mouse) viability loss; shares compounds with T cruzi growth-1; NIH/3T3 viability, CellTiter-Glo ATP luminescence, 90 h; cytotoxicity (signal decrease), % at 8.35 µM; 5,600 compounds, 14% hits; AID 651742;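 active = mean signal decrease across replicates above about 35% based on untreated-well scatter, with enough replicates individually passing, limit read from the data; inconclusive = no rule stated though some were filed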
NIH3T3 tox 2 = kills mouse NIH/3T3 fibroblasts; inhibition, % at 24.9 µM; NIH/3T3 viability, CellTiter-Glo ATP luminescence, 90 h; 5,600 compounds, 56% hits; AID 651744; shares compounds with T cruzi growth-1;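 active = mean loss of cell viability signal at or above a set limit, and enough replicates individually reaching it; inconclusive = meets only the mean limit or only the replicate share; inactive = meets neither condition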
Large screens that a line does not name were inactive (follow-up assays come after a bar, where shown).

C[C@@H]1CN([C@H](C)CO)C(=O)CCCn2cc(nn2)CO[C@@H]1CN(C)C(=O)Nc1ccc(C(C)(C)C)cc1	T cruzi growth-1 122 | T cruzi growth-2 101 | T cruzi growth-3 inactive | 3T3 cytotox inactive | NIH3T3 tox 2 inactive
O=C(Nc1ccc(F)cc1)N1CCCCN2[C@@H](CO)[C@@H](c3ccc(C#CC4CC4)cc3)[C@@H]2C1	T cruzi growth-1 97 (no result: IDH1 R132H inh) | T cruzi growth-2 98 | T cruzi growth-3 107 | 3T3 cytotox 119 | NIH3T3 tox 2 106
C[C@H](CO)N1C[C@H](C)[C@H](CN(C)C(=O)CC2CC2)Oc2cc(C#CCN(C)C)ccc2S1(=O)=O	none
Cc1noc(C)c1S(=O)(=O)N(C)C[C@H]1OCCCC[C@H](C)Oc2ccc(NC(=O)Nc3ccccc3)cc2C(=O)N([C@H](C)CO)C[C@@H]1C	none (no result: IDH1 R132H inh, T cruzi growth-1)
C[C@H]1CN([C@@H](C)CO)S(=O)(=O)c2ccc(C#CCN(C)C)cc2O[C@H]1CN(C)Cc1cccnc1	none
C[C@H](CO)N1C[C@H](C)[C@H](CN(C)S(C)(=O)=O)Oc2ncc(C#Cc3cccc(F)c3)cc2C1=O	none (no result: IDH1 R132H inh, T cruzi growth-1)
CCS(=O)(=O)N1[C@H](CO)[C@@H](c2ccc(C#Cc3ccccc3F)cc2)[C@@H]1C#N	T cruzi growth-1 inconclusive (no result: IDH1 R132H inh) | T cruzi growth-2 107 | T cruzi growth-3 109 | 3T3 cytotox inactive | NIH3T3 tox 2 inactive
CC(C)NC(=O)N1CCCCN2[C@H](CO)[C@H](c3ccc(C#CC4CC4)cc3)[C@H]2C1	T cruzi growth-1 110 (no result: IDH1 R132H inh) | T cruzi growth-2 113 | T cruzi growth-3 inactive | 3T3 cytotox inactive | NIH3T3 tox 2 66
C[C@@H]1CN([C@@H](C)CO)C(=O)c2cc(N(C)C)ccc2O[C@@H](C)CCCCO[C@@H]1CN(C)S(C)(=O)=O	none (no result: IDH1 R132H inh, Pf Dd2 growth)
Cn1c(SCC(=O)Nc2ccnc3ccccc23)nnc1-c1ccncc1	none (no result: T cruzi growth-1, KDM4C inh, Pf Dd2 growth)
C[C@@H]1CN([C@H](C)CO)C(=O)CCCn2cc(nn2)CO[C@H]1CN(C)C(=O)c1ccc(N2CCN(C)CC2)cc1	none
CN(C)C(=O)c1cccc(-c2ccc3c(c2)[C@H]2[C@H](CCN2S(=O)(=O)c2ccccc2)[C@@H](CO)N3)c1	T cruzi growth-1 99.7 (no result: IDH1 R132H inh) | T cruzi growth-2 96.2 | T cruzi growth-3 inactive | 3T3 cytotox inactive | NIH3T3 tox 2 inactive
Cc1cccc(OCC(=O)Nc2cccc(-c3nc4cc(Cl)ccc4o3)c2C)c1	none (no result: T cruzi growth-1, KDM4C inh, Pf Dd2 growth)
CC(C)C#Cc1ccc2c(c1)O[C@@H](CN(C)C(=O)c1ccncc1)[C@@H](C)CN([C@H](C)CO)S2(=O)=O	T cruzi growth-1 107 | T cruzi growth-2 102 | T cruzi growth-3 inconclusive | 3T3 cytotox inactive | NIH3T3 tox 2 42
CN(C)C(=O)c1ccc(-c2ccc3c(c2)[C@@H]2[C@@H](CCN2C(=O)C2CCOCC2)[C@H](CO)N3C)cc1	T cruzi growth-1 96.6 (no result: IDH1 R132H inh) | T cruzi growth-2 105.6 | T cruzi growth-3 inactive | 3T3 cytotox inactive | NIH3T3 tox 2 inactive
C[C@@H]1CCCCO[C@@H](CN(C)Cc2ccccc2)[C@H](C)CN([C@H](C)CO)C(=O)c2cc(NC(=O)c3ccccc3)ccc2O1	T cruzi growth-1 inconclusive (no result: IDH1 R132H inh) | T cruzi growth-2 114 | T cruzi growth-3 inactive | 3T3 cytotox inactive | NIH3T3 tox 2 55
C[C@@H]1CN([C@H](C)CO)C(=O)c2cc(NC(=O)Nc3cccc4ccccc34)ccc2O[C@H]1CN(C)Cc1ccc(Cl)c(Cl)c1	T cruzi growth-1 102 | T cruzi growth-2 102 | T cruzi growth-3 96 | 3T3 cytotox 43 | NIH3T3 tox 2 29
COCC(=O)NC[C@H]1[C@H](c2ccc(C3=CCCC3)cc2)[C@H](CO)N1C(C)=O	T cruzi growth-1 inconclusive (no result: IDH1 R132H inh) | T cruzi growth-2 inactive | T cruzi growth-3 inactive | 3T3 cytotox inactive | NIH3T3 tox 2 inactive
N#C[C@@H]1[C@@H](c2ccc(C3=CCCCC3)cc2)[C@H](CO)N1C(=O)NC1CCCCC1	T cruzi growth-1 98 (no result: IDH1 R132H inh) | T cruzi growth-2 103 | T cruzi growth-3 inactive | 3T3 cytotox inactive | NIH3T3 tox 2 87

Screens (PubChem BioAssay)
